ChEMBL document CHEMBL1125330, “N-substituted pyrazino[2,3-c][1,2,6]thiadiazine 2,2-dioxides. A new class of diuretics” (J Med Chem, 1992)

Columns and labels:
Conditions in all cases: in vivo
Rattus norvegicus [1] = organism: Rattus norvegicus; experiment: Mean urinary output in rats (Control/Drug treatment; value 23.3/29.9; type: ADME, organism-based, Urine
Rattus norvegicus [2] = organism: Rattus norvegicus; experiment: Mean sodium excretion in rats (Control/Drug treatment value); value 0.52/2.02; type: ADME, organism-based
Rattus norvegicus [3] = organism: Rattus norvegicus; experiment: Mean urinary output in rats (Control/Drug treatment value); value 24.0/36.5; type: ADME, organism-based, Urine
In short: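 Water-loaded male Sprague-Dawley rats (HC/CFY, 175-200 g), eight per group, deprived of food and water 18 h. Single oral gavage of 20-25 mg/kg (some 10 mg/kg) in 1% CMC/0.1% Tween 80, then distilled water 2.5 mL/100 g bw po. Cumulative urine over 6 h in metabolic cages; mean mL/6 h/kg bw vs vehicle group.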

| V (Rattus norvegicus [1]) | Na (Rattus norvegicus [2]) | V (Rattus norvegicus [3]) | SMILES |
| --- | --- | --- | --- |
| 1.3 | – | – | CCN1c2nc(C(F)(F)F)c(C(F)(F)F)nc2C(N)=NS1(=O)=O |
| – | 3.9 | 1.5 | CCc1nc2c(nc1C)C(N)=NS(=O)(=O)N2C |
